Reference: PMC7814465 (Cell reports, 2020)
Primed or numbered codes have the meaning given here. Ends that are not written are not given here. FITC′ = fluorescein isothiocyanate

Tests used:
GST-GR25 / TDP-43 = test: Sedimentation of GST-GR25 with TDP-43 and NTRs; type: biochemical; conditions: anti-GST western blot, three independent experiments
Outline: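 1 µM TDP-43-MBP-His was Tev-cleaved (20 µg/ml His-Tev, 60 min, 30°C) with or without equimolar GST-tagged DPR and/or NTRs. Samples were centrifuged 15 min at 21,000 g, 4°C. Equal volumes of supernatant and pellet were analysed by anti-GST western blot.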

TNPO1 (His-TNPO1) = test: SDD-AGE oligomer formation, TNPO1; type: biochemical; conditions: 10-fold molar excess: 2 μM importin, 20 μM TMR-DPR, pH 7.5, 200 mM NaCl, 1 h RT
TNPO3 = test: Pull-down from HeLa cytosol, TNPO3; type: binding; conditions: biotinylated peptide, western blot
Outline: (§1)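 It was cleared at 21,000 g, 4°C. Cytosol was incubated under physiological buffer conditions with biotinylated DPR peptides immobilized on ovalbumin-blocked streptavidin beads, and bound NTRs were detected by western blot.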

Impβ = test: Pull-down from HeLa cytosol, Impβ; type: binding; conditions: biotinylated peptide, western blot
Outline: (§2)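 Biotin-DPR bait (5 μg per 10 μl beads) immobilised overnight with 2 mg/ml ovalbumin. Prey bound in B-buffer with 2 mg/ml BSA, washed without BSA, eluted in 2× SDS loading buffer. Two independent replicates.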

[1] = system: GCR2-GFP2 reporter in cytoplasm; test: FRAP of cytoplasmic GCR2-GFP2 reporter; type: cell-based; conditions: 10 µM GR25, 2 h, dexamethasone; 34-38 cells, two independent experiments
Impα3 (His-Impα3) = test: SDD-AGE oligomer formation, Impα3; type: biochemical, rat; conditions: 10-fold molar excess: 2 μM importin, 20 μM TMR-DPR, pH 7.5, 200 mM NaCl, 1 h RT
[2] = system: Impβ (His-S-Impβ, in the absence of Impα); test: Sedimentation assay, Impβ alone; type: biochemical
Outline: (§3)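 Protein was 1 µM purified NTR alone, or 500 nM Impα with 500 nM Impβ. Samples were centrifuged 15 min at 21,000 g, 4°C. Equal volumes of supernatant and pellet were analysed by SDS-PAGE with Sypro-Ruby stain or western blot.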

TNPO1 = target: T1, TNPO1 (Homo sapiens, UniProt Q92973); test: Pull-down from HeLa cytosol, TNPO1; type: binding; conditions: biotinylated peptide, western blot
T1 sequence (Q92973 1-898): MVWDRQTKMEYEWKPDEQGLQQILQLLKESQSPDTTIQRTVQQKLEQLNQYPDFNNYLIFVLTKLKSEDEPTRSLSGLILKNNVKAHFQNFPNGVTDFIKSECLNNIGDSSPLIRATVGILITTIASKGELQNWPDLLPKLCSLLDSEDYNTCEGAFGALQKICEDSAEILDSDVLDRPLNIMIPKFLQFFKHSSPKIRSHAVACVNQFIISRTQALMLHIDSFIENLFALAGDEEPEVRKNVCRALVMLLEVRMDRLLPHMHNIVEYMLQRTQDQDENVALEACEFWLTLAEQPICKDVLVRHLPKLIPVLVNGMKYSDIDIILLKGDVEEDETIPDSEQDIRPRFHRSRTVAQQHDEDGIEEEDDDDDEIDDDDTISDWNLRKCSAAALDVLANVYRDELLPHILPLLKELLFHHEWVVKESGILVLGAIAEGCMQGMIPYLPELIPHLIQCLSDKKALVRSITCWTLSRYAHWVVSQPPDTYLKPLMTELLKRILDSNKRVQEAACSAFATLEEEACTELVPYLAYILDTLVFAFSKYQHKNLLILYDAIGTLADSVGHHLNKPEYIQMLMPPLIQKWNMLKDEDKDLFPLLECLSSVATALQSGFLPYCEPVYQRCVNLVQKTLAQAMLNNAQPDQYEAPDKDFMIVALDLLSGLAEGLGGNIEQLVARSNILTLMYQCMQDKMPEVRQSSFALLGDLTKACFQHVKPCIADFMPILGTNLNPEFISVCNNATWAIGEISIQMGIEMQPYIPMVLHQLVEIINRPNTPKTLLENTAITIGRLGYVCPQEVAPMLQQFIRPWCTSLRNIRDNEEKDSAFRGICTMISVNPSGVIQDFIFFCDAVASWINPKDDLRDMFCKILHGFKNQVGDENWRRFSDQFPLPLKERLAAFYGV
Outline: as §1

GAPDH in HeLa cytosol = test: Sedimentation assay from HeLa cytosol, GAPDH; type: biochemical; conditions: highest GR/PR concentrations
[3] = system: GCR2-GFP2 reporter in HeLa cells; test: Diffusion of reporter without NLS into nucleus; type: cell-based; conditions: 10 µM TMR-GR25, 2 h; three independent experiments, 43-102 cells
[4] = system: TDP-43 (TDP-43-Tev-MBP/MBP-Tev-TDP-43-GFP); test: TDP-43 condensate formation with DPRs, microscopy; type: biochemical; conditions: TMR-labeled DPR, equimolar (1x) or two-fold (2x), 2 μM TDP-43/TDP-43-GFP, Tev cleavage, 200 mM NaCl, pH 7.5
Outline: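 Size-exclusion-purified TDP-43-MBP-His (2 μM) was mixed with substoichiometric MBP-TDP-43-GFP-His (1:4–1:5). Condensates were imaged by laser scanning confocal microscopy.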

Impα1 = test: Pull-down with purified Impα1; type: binding; conditions: biotinylated peptide, purified Impα1, Figure S1E
Outline: (§4)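 Streptavidin beads were blocked with 20 mg/ml ovalbumin, then loaded overnight with 5 µg biotinylated DPR peptide per reaction. 5 µg purified prey protein was added in 50 mM Tris pH 7.5, 200 mM NaCl, 1 mM MgCl2, 5% glycerol, 2 mM DTT, 2 mg/ml BSA. After washes, bound protein was eluted in SDS loading buffer and analysed by SDS-PAGE with Sypro-Ruby staining. Two independent replicates.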

Impb = conditions: FRET sensors and bead Halo assays; ref Hayes et al., 2019; cited from earlier work
Imp7 = test: Pull-down from HeLa cytosol, Imp7; type: binding; conditions: biotinylated peptide, western blot
Outline: as §2

CRM1 = test: Sedimentation assay, CRM1; type: biochemical
Outline: as §3

Impα3 [5] = test: Pull-down with purified Impα3; type: binding, rat; conditions: biotinylated peptide, purified Impα3, pH 7.5, 200 mM NaCl
Outline: as §4

Impα3 [6] = test: Pull-down from HeLa cytosol, Impα3; type: binding; conditions: biotinylated peptide, western blot
Outline: as §2

[7] = system: nuclear import of GCR2-GFP2-cNLS in HeLa cells; test: Hormone-induced nuclear import assay, cNLS reporter; type: cell-based; conditions: 10 µM TMR-GR25, 2 h; three independent experiments, 14-61 cells
Outline: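 HeLa cells were passaged at least twice in DMEM with 10% dialyzed FBS and expressed the GCR2-GFP2-MBP-cNLS reporter. They were pre-incubated 2 h with 10 µM TMR-labeled DPR peptide added once to serum-free imaging medium. Import was induced with 5 µM (final) dexamethasone, and spinning-disk live imaging ran 40–50 min at 2.5-min intervals. Only peptide-positive cells were quantified. N/C ratio is given as mean ± SEM of three experiments, with area under the curve compared by unpaired t test.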

[8] = system: NTRs (importins) from HeLa cytosol; test: Pull-down from HeLa cytosol with biotinylated DPR, NTRs; type: binding; conditions: immobilized biotinylated peptide, western blot
Outline: as §1

TNPO1 (TEV-cleaved) = target: T2, TNPO1 (TEV-cleaved) (UniProt Q92973 1-898); test: fluorescence polarisation
T2 sequence (looked up): T1 sequence (Q92973 1-898)

[9] = 10-fold molar excess of TMR-labeled DPR, n = 3
[10] = extremely high concentrations (up to 40x)

## GST-GR25: recombinant GST fusion of GR25
GST-GR25 / TDP-43; absence of TDP-43
  solubility of GST-GR25: completely soluble
GST-GR25 / TDP-43; presence of cleaved TDP-43
  solubility of GST-GR25: moved efficiently into the pellet fraction

## poly-GR: arginine-rich dipeptide repeat protein species; in the experiments mostly GR25
TNPO1 (His-TNPO1)
  oligomer formation of TNPO1 (SDS-resistant): SDS-resis-tant oligomers
TNPO3
  binding in pull-down: bound preferentially to poly-GR
Impβ
  binding in pull-down: bound equally to both poly-GR and poly-PR
[1]
  mobility of GCR2-GFP2 reporter in cytoplasm (FRAP): unchanged
Impα3 (His-Impα3)
  oligomer formation of Impα3 (SDS-resistant): SDS-resis-tant oligomers
[2]; [9]
  solubility of Impβ: remained mainly soluble
[2]; [10]
  precipitation of Impβ, titration: only partial or no precipitation
TNPO1
  binding in pull-down: bound preferentially to poly-GR
GAPDH in HeLa cytosol
  precipitation of GAPDH from HeLa cytosol: not precipitated
[3]
  diffusion of reporter without NLS into nucleus (N/C ratio): only mildly affected
[4]
  TDP-43 condensate formation: formation of condensates
Impα1
  direct binding in pull-down: preferentially to poly-GR
Impb
  direct binding to Impb in vitro: direct binding
Imp7
  binding in pull-down: bound equally to both poly-GR and poly-PR
CRM1; [9]
  solubility of CRM1: remained mainly soluble
CRM1; [10]
  precipitation of CRM1, titration: only partial or no precipitation
Impα3 [5]
  direct binding in pull-down: preferentially to poly-GR
Impα3 [6]
  binding in pull-down: bound equally to both poly-GR and poly-PR
[7]
  nuclear import of cNLS reporter (N/C ratio): reduced nuclear import

## poly-GP: non-charged DPR species; in the experiments GP25 (GPGPGPGPGPGPGPGPGPGPGPGPGPGPGPGPGPGPGPGPGPGPGPGPGP; not fully specified; also: biotin, position not given here) [reference compound]
TNPO1 (His-TNPO1)
  oligomer formation of TNPO1 (SDS-resistant): not poly-GP
Impα3 (His-Impα3)
  oligomer formation of Impα3 (SDS-resistant): not poly-GP
[4]
  TDP-43 condensate formation: no effect

## GP25: non-charged control DPR (GPGPGPGPGPGPGPGPGPGPGPGPGPGPGPGPGPGPGPGPGPGPGPGPGP; not fully specified; also: biotin, position not given here)
[8]
  binding in pull-down: not to the non-charged control DPR GP25

## TMR-PR25: tetramethylrhodamine (TMR)-labeled PR25 (PRPRPRPRPRPRPRPRPRPRPRPRPRPRPRPRPRPRPRPRPRPRPRPRPR; also: TMR label, position not given here)
TNPO1 (His-TNPO1)
  oligomer formation of TNPO1 (SDS-resistant): oligomer formation
Impα3 (His-Impα3)
  oligomer formation of Impα3 (SDS-resistant): oligomer formation

## TMR-GR25: tetramethylrhodamine (TMR)-labeled GR25 (GRGRGRGRGRGRGRGRGRGRGRGRGRGRGRGRGRGRGRGRGRGRGRGRGR; also: TMR label, position not given here)
TNPO1 (His-TNPO1)
  oligomer formation of TNPO1 (SDS-resistant): oligomer formation
Impα3 (His-Impα3)
  oligomer formation of Impα3 (SDS-resistant): oligomer formation

## {FITC′}-GRGRGRGRGRGRGRGRGRGRGRGRGRGRGRGRGRGRGRGRGRGRGRGRGR [FITC-GR25]
TNPO1 (TEV-cleaved)
  Kd: ~200 nM

## {FITC′}-PRPRPRPRPRPRPRPRPRPRPRPRPRPRPRPRPRPRPRPRPRPRPRPRPR [FITC-PR25]
TNPO1 (TEV-cleaved)
  Kd: ~200 nM
